Bioassay records: PubChem, several laboratories
Hits are enriched below; roughly 1.6% of the tested compounds scored in any of these assays.
Apaf1 inhib – human Apaf-1 inhibition. inhibition, % at 20 µM. reconstituted apoptosome caspase-3 activity, DEVD-Rh110 fluorescence. AID 489030. O14727. actives 0.71% (n = 330,000); active means inhibition of at least 40% at 20 µM;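 further: plate controls were DMSO wells for no effect and DEVD-CHO caspase inhibitor wells for full effect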
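Assay system: Apoptosome proteins | Medium: pH 7.5 Hepes buffer with CHAPS, BSA, DTT | Also added: Cytochrome c and DEVD-Rh110 substrate | Times: 30 min plus 50 min, RT | Detection: Rhodamine 110 fluorescence at Ex 480/Em 540 nm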
Neddylation inh – inhibitors of human cullin neddylation; AID 651699; actives 0.58% (n = 360,000); P61081+Q13564; TR-FRET cullin neddylation, biochemical; calls only at 25 µM; in the data active means inhibition above about 36%
RAD52 anneal inh – blocks human RAD52 DNA annealing | P43351 | recombinant RAD52 DNA annealing, FRET fluorescence | inhibition, % at 18.7 µM | actives 0.46% (n = 360,000) | AID 651710;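 active means every replicate showing at least 50% inhibition; inconclusive means mean inhibition at least 50% but not in every replicate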
Target sequence (P43351 whole entry, looked up): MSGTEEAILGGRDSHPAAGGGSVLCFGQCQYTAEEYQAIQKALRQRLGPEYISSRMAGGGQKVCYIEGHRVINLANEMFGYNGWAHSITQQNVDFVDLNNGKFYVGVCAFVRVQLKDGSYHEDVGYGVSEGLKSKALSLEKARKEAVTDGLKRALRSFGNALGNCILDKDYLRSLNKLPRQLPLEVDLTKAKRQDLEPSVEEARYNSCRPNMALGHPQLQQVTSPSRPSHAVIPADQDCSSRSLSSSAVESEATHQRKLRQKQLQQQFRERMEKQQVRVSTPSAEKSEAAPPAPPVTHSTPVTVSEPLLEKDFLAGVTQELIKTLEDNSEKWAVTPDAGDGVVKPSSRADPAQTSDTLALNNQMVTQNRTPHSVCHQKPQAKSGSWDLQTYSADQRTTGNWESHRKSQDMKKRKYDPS
FID counter – displaces DNA intercalator in HCV helicase counter-screen | DNA fluorescent intercalator displacement, fluorescence | actives 0.17% (n = 290,000) | inhibition, % at 7.9 µM; in the data active means inhibition above about 37%;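 further: 0% = vehicle and 100% = reference compound; higher means more ethidium bromide displaced from hairpin DNA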
RAD54 inh – RAD54 (human) branch migration inhibition. actives 0.14% (n = 360,000). Q92698. inhibition, % at 10.4 µM. RAD54 Holliday junction branch migration, FAM/BHQ fluorescence;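 active means mean normalized replicate activity at least 40 and at least half of replicates scoring 40 or more; inconclusive means only one of the two criteria met; inactive means mean below 40 and under half of replicates reaching 40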;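 further: 0% = median of neutral control wells and 100% = median of positive control wells; inhibitors cause a drop in the FAM fluorescence signal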
UBC13 polyUb – blocks human UBC13 polyubiquitin chain formation; inhibition, % at 20 µM; actives 0.47% (n = 330,000); TR-FRET; AID 485273; P61088; in the data active means inhibition above about 45%, passing the limit was not always enough; inconclusive means no clear call, values can overlap the other calls
Target sequence (P61088 whole entry, looked up): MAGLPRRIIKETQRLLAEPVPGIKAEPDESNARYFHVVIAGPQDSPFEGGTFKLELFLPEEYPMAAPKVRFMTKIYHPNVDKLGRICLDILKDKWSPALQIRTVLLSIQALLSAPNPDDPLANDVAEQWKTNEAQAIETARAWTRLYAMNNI
RAD52 DNA ctr – DNA binding artifact in RAD52 counter-screen. shares compounds with RAD52 anneal inh. Salmon sperm DNA/acridine orange FP displacement. AC50, µM. actives 8% (n = 1,000). AID 652128;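 active means fitted half-maximal concentration for signal loss at or below twice the highest dose tested, in every separate run, actives reach about 64 µM in these data; inconclusive means runs disagree, or flat partial signal loss, or poor fit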
The depositor's hits bear a star; i = inactive; ? = inconclusive; / = no result shown.

SMILES	Apaf1 inhib	Neddylation inh	RAD52 anneal inh	FID counter	RAD54 inh	UBC13 polyUb	RAD52 DNA ctr
Cc1cc(N)ccc1NC(=O)CN1CCCC1	-2	i	101*	5	24	-4	i
CCCOc1cc(N)ccc1C(=O)OCCN(CC)CC	-7	i	62*	/	1	1	i
CCC(/C=C1\Sc2ccc(OC)cc2N1CCO)=C\c1sc2ccc(OC)cc2[n+]1CCO	23	i	83*	-44	11	40	i
C[C@H](CO)N1C[C@H](C)[C@H](CN(C)Cc2ccc(Cl)c(Cl)c2)Oc2ccc(N(C)C)cc2C1=O	/	/	-1	/	-3	/	/
CC1(C)Oc2ccc3ccc(=O)oc3c2/C(=C/N)C1=O	-8	i	-12	-7	-1	-18	/
COc1ccc2c3c([nH]c2c1)[C@H](CO)N(C(=O)c1ccncc1)CC31CN(C(=O)Nc2cccc(F)c2)C1	/	/	10	/	/	/	/
Cc1cc(C)c2nc3nc(C)c(C)cc3c(N)c2c1	4	/	91*	19	/	-7	62µM*
CN1CCN(c2nc(-c3ccccc3O)nc3ccccc23)CC1	10	i	53*	29	/	10	i
COc1ccc(/C=C2\Sc3ccc(C(=O)NCCN4CCCCCC4)cc3N(C)C2=O)cc1	32	i	56*	17	6	26	i
O=C(NCCCN1CCOCC1)c1cc2c(=O)[nH]c3ccccc3c2s1	5	/	-215	11	23	10	/
CCc1nc(N2CCN(C(=O)CCl)CC2)c2c3c(sc2n1)CC(C)CC3 (stereo not drawn)	19	i	14	-24	-6	31	/
Cc1c(CCOC(=O)c2cc([N+](=O)[O-])cc([N+](=O)[O-])c2)sc[n+]1CC(=O)c1ccc(Br)cc1	29	i	94*	28	/	14	i
CN(C)CCN(C(=O)c1ccc(C(=O)c2ccccc2)cc1)c1nc2cc3c(cc2s1)OCO3	20	i	-6	7	5	5	/
CCC(C)NC(=S)Nc1ccc2nc(N3CCN(CC)CC3)cc(C)c2c1 (stereo not drawn)	-26	i	44	30	/	-7	/
CCN1CCN(c2cc(C)c3cc(NC(=O)c4cc(OC)cc(OC)c4)ccc3n2)CC1	0	i	55*	19	34	14	i
O=C(CCN1CCCCC1)NCC[C@H]1CC[C@@H](NS(=O)(=O)c2cccc(F)c2)[C@@H](CO)O1	/	/	10	/	-2	/	/
CCn1c(SCC(N)=O)nc2sc3c(c2c1=O)CCN(C)C3	-8	i	56*	3	31	8	i
OC[C@@H]1CN(CCc2ccccc2)C[C@H](n2cnc3c(NCc4ccc(F)cc4)ncnc32)O1	/	i	75*	/	-4	/	i
COc1ccc(NC(=O)N(C)C[C@H]2OCCCC[C@H](C)Oc3ccc(NS(=O)(=O)c4ccccc4)cc3C(=O)N([C@H](C)CO)C[C@@H]2C)cc1	/	/	-63	/	2	/	/
CCCNc1nc2ccccc2n2c(C)nnc12	7	i	73*	-12	-1	-3	i
Cc1ccc(-c2c[n+](CC(=O)Nc3nc(-c4ccc(F)cc4)cs3)c3n2CCC3)cc1	30	i	58*	44*	41	16	i
C(#Cc1ccccc1)C[N+]1(CC#Cc2cccc3ccccc23)CCCC1	19	i	66*	29	/	23	i
Cc1nc2cc(-c3ccc(Cl)cc3)nn2c(NCCN(C)C)c1C	8	/	77*	27	/	18	i
CN(C)S(=O)(=O)c1ccc(N2CCCC2)c(C(=O)Nc2ccccc2N2CCOCC2)c1	/	i	/	/	-17	/	/
O=C(C[C@H]1CC[C@@H]2[C@H](COC[C@@H](O)CN2C(=O)c2ccccn2)O1)N1CCN(c2ccccc2)CC1	/	/	-20	/	3	/	/
SMILES	Apaf1 inhib	Neddylation inh	RAD52 anneal inh	FID counter	RAD54 inh	UBC13 polyUb	RAD52 DNA ctr
C[C@H]1CCCCO[C@H](CN(C)CC2CC2)[C@@H](C)CN([C@@H](C)CO)C(=O)c2cc(NC(=O)Nc3ccccc3)ccc2O1	/	/	40	/	12	/	/
COc1ccc(N=C2S/C(=C\c3cc(C)n(C)c3C)C(=O)N2C)cc1	13	i	/	-9	-3	-2	/
CN(C)CCCNc1ccc(-c2n[nH]c(=O)c3ccccc23)cc1[N+](=O)[O-]	0	i	66*	10	28	-58	i
CN(C)CCN(C)Cc1ccccc1Sc1cccc2ccccc12	14	i	52*	21	12	36	i
COc1cc2cc(CN(CCc3cccc(C)c3)C(=S)NCCCN(C)C)c(=O)[nH]c2cc1OC	10	i	51*	21	/	10	i
Nc1ccc(NC(=O)CCN2CCOCC2)cc1	0	i	60*	-2	3	-12	i
CN(C)CCNc1ccc(CO)c2sc3ccc(O)cc3c(=O)c12	/	i	0	/	/	/	/
CCc1c(C2CC2)ncn1Cc1cccc(-c2ccccc2)c1	/	i	78*	/	/	/	i
CC1CCN(CC(=O)Nc2ccc(N3CCCCCC3)cc2)CC1	34	i	75*	13	/	5	i
COc1ccc(OC)c(/C=N/NC(=O)c2cc[n+](CC(=O)c3ccccc3)cc2)c1	12	i	57*	-1	9	-10	i
Cc1noc(C)c1NC(=O)N(C)C[C@H]1Oc2ccc(NC(=O)CCCN(C)C)cc2CC(=O)N([C@@H](C)CO)C[C@@H]1C	/	/	8	/	6	/	/
CCN(CC)CCOC(=O)c1ccc(N)cc1	-10	i	88*	-1	-1	2	i
COc1ccccc1-c1c(-c2ccc(OCC(=O)NN)cc2O)n[nH]c1C(F)(F)F	8	i	-6	-17	5	-2	/
CCCNC(=O)N1[C@H](C#N)[C@H](c2ccc(C#Cc3ccc(F)cc3)cc2)[C@@H]1CO	/	/	-53	/	6	/	/
C[C@@H]1CN([C@@H](C)CO)C(=O)c2cc(NC(=O)C3CCCCC3)ccc2O[C@@H](C)CCCCO[C@@H]1CN(C)C(=O)NC1CCCCC1	/	/	-9	/	1	/	/
CCCCC(C(=O)NC(C)(C)C)N(Cc1ccccc1Cl)C(=O)c1snc(C(N)=O)c1N (stereo not drawn)	23	i	-17	-28	-16	34	/
O=C(C[C@H]1CC[C@@H]2[C@H](COC[C@H](O)CN2C(=O)C2CCOCC2)O1)NCc1ccncc1	/	/	-57	/	0	/	/
CC(C)N1CCc2c(sc(NC(=O)c3ccco3)c2C(N)=O)C1	8	i	-40	9	31	-6	/
CCS(=O)(=O)N1CCCCN2[C@H](C1)[C@@H](c1ccc(-c3ccccc3C)cc1)[C@@H]2CO	/	/	-19	/	-1	/	/
